An excerpt weighted towards active compounds, which were near 2.1% of everything screened.
VIM-2 inh = inhibitors of Pseudomonas aeruginosa VIM-2 metallo-beta-lactamase | purified VIM-2, nitrocefin hydrolysis, epi-absorbance fluorescence | inhibition, % at 5.6 µM | actives 0.89% (n = 290,000) | AID 1527;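 active = inhibition above the mean of all tested compounds plus 3 SD, cutoff set per screening run, cut at about 7.5% in these data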;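 also: red hydrolysis product quenches plate fluorescence so inhibitors raise well fluorescence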
UBC9 SUMO inh = blocks human SUMOylation mediated by UBC9; P63279; HTRF SUMOylation assay, SAE1/SAE2 + UBC9, in vitro; inhibition, % at 35 µM; actives 0.36% (n = 290,000); AID 2006; in the data active = inhibition above about 50%, passing the limit was not always enough
Target sequence (P63279 whole entry, looked up): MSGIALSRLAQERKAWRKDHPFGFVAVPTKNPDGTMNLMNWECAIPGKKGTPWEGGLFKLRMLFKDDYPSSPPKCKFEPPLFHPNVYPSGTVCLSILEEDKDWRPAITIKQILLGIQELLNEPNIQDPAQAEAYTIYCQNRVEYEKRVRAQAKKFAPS
IMP-1 inh = blocks Pseudomonas aeruginosa IMP-1 metallo-beta-lactamase; purified IMP-1, nitrocefin hydrolysis, epi-absorbance fluorescence; inhibition, % at 5.6 µM; actives 0.45% (n = 290,000);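 active = inhibition above the mean plus 3 SD of all compounds in the same screening run, cut at about 4.5% in these data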
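Test system: recombinant IMP-1 enzyme, purified / Medium: HEPES buffer pH 7.1 with ZnSO4 and Brij 35 / Doses: single dose, 5.6 µM / Times: 25 °C, 15 min preincubation, 25 min reaction / Detection: Epi-absorbance via hydrolysed-nitrocefin quenching of white-plate fluorescence, 480/530 nm, EDTA stop / Evaluation: percent inhibition from optical density relative to buffer-blank wells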
DNA FID counter-1 = counter-screen for HCV NS3 helicase inhibitors: DNA intercalator displacement. DNA fluorescent intercalator displacement, fluorescence. inhibition, % at 7.9 µM. actives 0.17% (n = 290,000);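 also: higher means more ethidium bromide displaced from hairpin DNA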
NS3 helicase inh = inhibitors of Hepatitis C virus NS3 helicase; NS3 helicase DNA unwinding, Cy5 molecular beacon fluorescence; inhibition, % at 10.9 µM; actives 0.56% (n = 290,000); AID 1800;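 active = inhibition above the mean of all tested compounds plus 3 SD, set per campaign, cut at about 35% in these data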
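test system = hepatitis C virus NS3 helicase domain fragment enzyme | reagent = annealed dual-labelled DNA beacon duplex, ATP-started | times = 1 h at 25 °C | detection = Cy5 fluorescence, 0 and 60 min reads | read-out basis = percent inhibition from t60/t0 fluorescence ratio | control set = DMSO and thioflavine S | replication = one well per compound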
NS3 hel confirm = HCV NS3 helicase inhibition, confirmation assay; shares compounds with NS3 helicase inh; NS3 helicase DNA unwinding, Cy5 molecular beacon fluorescence; inhibition, % at 10.9 µM; actives 31% (n = 1,600);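 active = inhibition above the mean of all tested compounds plus 3 SD, cutoff set per campaign, cut at about 36% in these data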
DNA FID counter-2 = counter-screen for HCV NS3 helicase inhibitors: DNA intercalator displacement; DNA fluorescent intercalator displacement, fluorescence; shares compounds with NS3 helicase inh; actives 4% (n = 1,600); inhibition, % at 7.9 µM;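 also: higher means more displacement of ethidium bromide from the DNA hairpin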
A number is an active result. Rule as the data show it, unless noted: active = inhibition above about 37%; inactive = the rest.

`CC(=O)Oc1cccc(N2C(=O)c3ccc(C(=O)O)cc3C2=O)c1` gave VIM-2 inh inactive, UBC9 SUMO inh inactive, IMP-1 inh inactive, DNA FID counter-1 inactive and NS3 helicase inh inactive.
For CC(C)(C)c1ccc2c(c1)OC(C(=O)N/N=C\c1ccncc1)CO2 (stereo not given) the results were VIM-2 inh inactive, UBC9 SUMO inh inactive, IMP-1 inh inactive, DNA FID counter-1 inactive and NS3 helicase inh inactive.
Screening COc1ccc(NC(=O)c2c[nH]n3c(=O)cc(C4CCN(C(=O)OC(C)(C)C)CC4)nc23)cc1Cl returned VIM-2 inh inactive, UBC9 SUMO inh inactive, IMP-1 inh inactive, DNA FID counter-1 inactive, NS3 helicase inh 36, NS3 hel confirm 52 and DNA FID counter-2 inactive.
`Cc1[nH]c2ccccc2c1C(=O)COC(=O)c1ccc[n+]([O-])c1` gave VIM-2 inh 8.9, UBC9 SUMO inh inactive, IMP-1 inh inactive, DNA FID counter-1 inactive, NS3 helicase inh 46, NS3 hel confirm inactive and DNA FID counter-2 inactive.
Screening Cc1cc(-n2c(C)cc(C(=O)CSc3ccc4c(c3)OCCO4)c2C)no1 returned VIM-2 inh inactive, UBC9 SUMO inh inactive, IMP-1 inh inactive, DNA FID counter-1 inactive, NS3 helicase inh 37, NS3 hel confirm inactive and DNA FID counter-2 inactive.
For Cn1ncc(Cl)c1C(=O)NC1CCCC1 the results were VIM-2 inh inactive, UBC9 SUMO inh inactive, IMP-1 inh inactive, DNA FID counter-1 inactive and NS3 helicase inh inactive.
Screening Cc1cnc(C(=O)OCC(=O)NC(C)CCc2ccccc2)cn1 (stereo not given) returned VIM-2 inh inactive, UBC9 SUMO inh inactive, IMP-1 inh inactive, DNA FID counter-1 inactive and NS3 helicase inh inactive.
CCCCCCCC(=O)N/N=C/c1ccc([N+](=O)[O-])o1 was read as VIM-2 inh inactive, UBC9 SUMO inh inactive, IMP-1 inh inactive, DNA FID counter-1 inactive, NS3 helicase inh 39, NS3 hel confirm inactive and DNA FID counter-2 inactive.
`CCCC(=O)Nc1cccc(NC(=O)c2ccc([N+](=O)[O-])cc2Cl)c1` gave VIM-2 inh inactive, UBC9 SUMO inh inactive, IMP-1 inh inactive, DNA FID counter-1 inactive, NS3 helicase inh 53, NS3 hel confirm inactive and DNA FID counter-2 inactive.
`CCCCC(CCC(=O)O)(C(=O)OCC)c1csc(Nc2ccc(OCC)cc2)n1` (stereo not given) gave VIM-2 inh inactive, UBC9 SUMO inh inactive, IMP-1 inh inactive, DNA FID counter-1 inactive, NS3 helicase inh 85, NS3 hel confirm 58 and DNA FID counter-2 inactive.
For Cn1cccc1Cc1nnc(SCC(=O)Nc2nc3ccccc3s2)n1CCc1ccccc1 the results were VIM-2 inh inactive, UBC9 SUMO inh inactive, IMP-1 inh inactive, DNA FID counter-1 inactive, NS3 helicase inh 52, NS3 hel confirm inactive and DNA FID counter-2 inactive.
For CCOC(=O)c1sc2ncn(/N=C/N(C)C)c(=O)c2c1C the results were VIM-2 inh inactive, UBC9 SUMO inh inactive, IMP-1 inh inactive, DNA FID counter-1 inactive, NS3 helicase inh 41, NS3 hel confirm inactive and DNA FID counter-2 inactive.
`C/C(CC(=O)N1CCCC1)=N\NC(=O)c1cc2ccccc2cc1O` gave VIM-2 inh inactive, UBC9 SUMO inh inactive, IMP-1 inh inactive, DNA FID counter-1 inactive, NS3 helicase inh 45, NS3 hel confirm inactive and DNA FID counter-2 inactive.
`Cc1ccc(/C=C2\SC(=S)N(CCC(=O)NNC(=O)c3ccc(O)cc3)C2=O)cc1` gave VIM-2 inh inactive, UBC9 SUMO inh inactive, IMP-1 inh inactive, DNA FID counter-1 inactive and NS3 helicase inh inactive.
Screening Brc1ccc(-c2nnc3ccc(Nc4ccccc4)nn23)cc1 returned VIM-2 inh inactive, UBC9 SUMO inh inactive, IMP-1 inh inactive, DNA FID counter-1 inactive and NS3 helicase inh inactive.
O=C(N/N=C/c1ccc([N+](=O)[O-])o1)c1ccc2c(c1)OCO2 was read as VIM-2 inh inactive, UBC9 SUMO inh inactive, IMP-1 inh inactive, DNA FID counter-1 inactive, NS3 helicase inh 40, NS3 hel confirm inactive and DNA FID counter-2 inactive.
`O=C(N/N=C/c1c(O)ccc2ccccc12)c1ccc(CO)nc1` gave VIM-2 inh inactive, UBC9 SUMO inh inactive, IMP-1 inh inactive, DNA FID counter-1 inactive, NS3 helicase inh 39, NS3 hel confirm inactive and DNA FID counter-2 inactive.
`NC(=S)N/N=C/c1c(O)ccc2ccccc12` gave VIM-2 inh inactive, UBC9 SUMO inh inactive, IMP-1 inh inactive, DNA FID counter-1 inactive, NS3 helicase inh 57, NS3 hel confirm inactive and DNA FID counter-2 inactive.
`O=C(CC1SC(=O)N(c2ccccc2)C1=O)Nc1ccc(Br)cc1` (stereo not given) gave VIM-2 inh inactive, UBC9 SUMO inh inactive, IMP-1 inh inactive, DNA FID counter-1 inactive, NS3 helicase inh 37, NS3 hel confirm inactive and DNA FID counter-2 inactive.
For O=C1/C(=C\c2ccccn2)SC(=S)N1c1ccc(S(=O)(=O)Nc2nccs2)cc1 the results were VIM-2 inh inactive, UBC9 SUMO inh inactive, IMP-1 inh inactive, DNA FID counter-1 inactive, NS3 helicase inh 36, NS3 hel confirm inactive and DNA FID counter-2 inactive.
For CN(C)N=Nc1ccc(S(N)(=O)=O)cc1 the results were VIM-2 inh inactive, UBC9 SUMO inh inactive, IMP-1 inh inactive, DNA FID counter-1 inactive and NS3 helicase inh inactive.
Screening Cc1[nH]c2ccccc2c1C(=O)COC(=O)c1ccc([N+](=O)[O-])s1 returned VIM-2 inh inactive, UBC9 SUMO inh inactive, IMP-1 inh inactive, DNA FID counter-1 inactive and NS3 helicase inh inactive.
`Cc1ccc(S(=O)(=O)NC(=O)Nc2ccc(N(C)C)cc2)cc1` gave VIM-2 inh inactive, UBC9 SUMO inh inactive, IMP-1 inh inactive, DNA FID counter-1 inactive, NS3 helicase inh 51, NS3 hel confirm 70 and DNA FID counter-2 inactive.
For CC1=C(C)Cc2c(OC(=O)c3ccccc3)ccc(OC(=O)c3ccccc3)c2C1 the results were VIM-2 inh inactive, UBC9 SUMO inh inactive, IMP-1 inh inactive, DNA FID counter-1 inactive, NS3 helicase inh inactive, NS3 hel confirm inactive and DNA FID counter-2 inactive.
Screening COc1cccc(OC)c1CN1CCCC(C(=O)c2ccccc2SC)C1 (stereo not given) returned VIM-2 inh inactive, UBC9 SUMO inh inactive, IMP-1 inh inactive, DNA FID counter-1 inactive and NS3 helicase inh inactive.
For COc1ccc(-n2c(C)cc(/C=C3\SC(=S)N(Cc4ccco4)C3=O)c2C)cc1 the results were VIM-2 inh inactive, UBC9 SUMO inh inactive, IMP-1 inh inactive, DNA FID counter-1 inactive and NS3 helicase inh inactive.
O=C(N/N=C1/CC2CCC1C2)c1cc2ccccc2cc1O (stereo not given) was read as VIM-2 inh inactive, UBC9 SUMO inh inactive, IMP-1 inh inactive, DNA FID counter-1 inactive, NS3 helicase inh 49, NS3 hel confirm inactive and DNA FID counter-2 inactive.

High-throughput results as filed in PubChem BioAssay.
